# Hits are enriched below; roughly 1.4% of the tested compounds scored in any of these assays.
# DAGLB inhibitor: DAGLB lipase inhibitors, primary screen, biochemical, fluorescence, HTS; actives 0.059% (n = 340,000); Diacylglycerol lipase-beta (Homo sapiens), Q8NCG7; inhibition, % at 5.17 µM; HEK293T DAGLB membrane lysate, EnzChek fluorogenic substrate; in the data active = inhibition above about 34%;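 note: 0% = enzyme with vehicle and 100% = wells lacking enzyme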
# Target sequence (Q8NCG7 whole entry, looked up): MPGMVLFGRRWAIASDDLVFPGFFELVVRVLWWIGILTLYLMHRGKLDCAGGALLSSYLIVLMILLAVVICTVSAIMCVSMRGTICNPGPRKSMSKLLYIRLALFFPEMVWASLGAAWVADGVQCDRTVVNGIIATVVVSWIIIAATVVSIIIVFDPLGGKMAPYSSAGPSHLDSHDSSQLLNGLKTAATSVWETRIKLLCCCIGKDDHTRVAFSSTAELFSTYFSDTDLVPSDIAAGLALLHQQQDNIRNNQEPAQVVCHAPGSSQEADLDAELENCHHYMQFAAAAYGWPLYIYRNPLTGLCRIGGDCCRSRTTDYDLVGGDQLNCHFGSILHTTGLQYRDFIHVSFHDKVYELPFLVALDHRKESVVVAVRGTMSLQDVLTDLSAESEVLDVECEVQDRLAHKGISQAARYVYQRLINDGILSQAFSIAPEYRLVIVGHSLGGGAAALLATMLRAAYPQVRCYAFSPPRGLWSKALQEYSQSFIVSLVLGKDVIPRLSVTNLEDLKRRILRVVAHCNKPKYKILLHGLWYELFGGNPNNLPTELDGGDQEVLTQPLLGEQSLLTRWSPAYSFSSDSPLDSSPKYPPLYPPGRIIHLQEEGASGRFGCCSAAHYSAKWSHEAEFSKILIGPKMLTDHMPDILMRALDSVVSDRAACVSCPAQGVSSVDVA
# Arrestin-AP2 inh: inhibitors of beta-arrestin/AP2 binding, primary screen, biochemical, GPCR trafficking, flow cytometry | beta-arrestin 1 C-terminal peptide binding to AP2 beta2-adaptin appendage (human) | FITC-arrestin peptide / GST-AP2 beads; AP2 beta2 appendage carries R879A mutation | inhibition, % at 10 µM | actives 0.31% (n = 340,000) | AID 504490, 2011;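 active = inhibition above a set limit, near 3 SD of compounds lacking own fluorescence, cut at about 54% in these data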;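 note: plate controls were DMSO wells for no effect and 5 µM unlabelled arrestin peptide for full effect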
#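 System: GST-AP2 R879A glutathione beads | Also added: FITC-arrestin peptide, 50 nM | Times: 12 min plus 1 h, RT | Signal: Bead flow cytometry, FITC channel | Buffer or medium: PBS with 0.05% Tween 20 and 0.1% BSA | Read-out basis: Percent drop in bead-associated FITC signal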
# OPRM1-OPRD1 inv: inverse agonists of MOR-DOR heterodimerization, primary screen, cell-based, luminescence. actives 0.21% (n = 340,000). AID 504357, 2011. inhibition, % at 9.3 µM. cell-based MOR-DOR heterodimer luminescence, inverse agonism; in the data active = inhibition above about 22%, passing the limit was not always enough;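 note: 0% = cells with DMSO and 100% = wells without cells with DMSO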
# HTR5A ag: HTR5A agonists in luminescence cell assay, primary screen, counter-screen for OPRM1-OPRD1 heterodimer agonist project, full-deck HTS; 5-hydroxytryptamine receptor 5A (Homo sapiens), P47898; cell-based; activation, % at 9.3 µM; actives 0.61% (n = 340,000); in the data active = activation mostly above about 9.5%, no sharp cut-off; inactive = mostly below about 7.6%;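 note: 0% = cells with vehicle only and 100% = reference agonist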
# HTR5A inv ag: HTR5A inverse agonists in luminescence cell assay, primary screen, counter-screen for OPRM1-OPRD1 heterodimer inverse agonist project, full-deck HTS; AID 504634, 2011; HTR5A cell line, inverse agonism; inhibition, % at 9.3 µM; 5-hydroxytryptamine receptor 5A (Homo sapiens), P47898; actives 0.083% (n = 340,000); in the data active = inhibition mostly above about 23%, no sharp cut-off; inactive = mostly below about 18%;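 note: 0% = cells with DMSO and 100% = no-cell wells with DMSO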
# MOR-DOR ag-1: agonists of OPRM1-OPRD1 heterodimerization, primary screen, cell-based, luminescence; AID 504326, 2011; actives 0.3% (n = 340,000); cells; Mu-type opioid receptor (Homo sapiens) + Delta-type opioid receptor (Homo sapiens), …; activation, % at 9.3 µM;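 note: 0% = vehicle-treated cells and 100% = reference agonist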
# MOR-DOR ag-2: OPRM1-OPRD1 heterodimerization promoters, counter-screen for HTR5A agonist project, cell-based, luminescence | activation, % at 9.3 µM | shares compounds with HTR5A ag | actives 13% (n = 800) | U2OS counter-screen cells, complementation luminescence, 3 h | AID 504913, 2011
# HTR5A ag confirm: HTR5A agonists, retest of hits, confirmation, cell-based, luminescence | shares compounds with HTR5A ag | HTR5A agonist cell assay | activation, % at 9.3 µM | actives 17% (n = 800); in the data active = activation above about 17%;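 note: 0% = cells with vehicle only and 100% = full reference agonist response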
# The depositor's hits bear a star; · = no result given. Cut-off read from the data, not from the text of the source, unless noted: active = activation above about 18%; inactive = the rest.
SMILES,DAGLB inhibitor,Arrestin-AP2 inh,OPRM1-OPRD1 inv,HTR5A ag,HTR5A inv ag,MOR-DOR ag-1,MOR-DOR ag-2,HTR5A ag confirm
c1ccc2c(NCCc3c[nH]c4ccccc34)c3ccccc3nc2c1,0,24,-17,17*,-68,3,7,2
COc1ccc(N(C(=O)CCl)C(C(=O)NC2CCCCC2)c2cccnc2)cc1 (stereo unspecified),6,2,3,4,-12,0,·,·
O=C1C2ON(c3ccccc3)C(c3ccncc3)C2C(=O)N1c1ccc(N2CCOCC2)cc1 (stereo unspecified),-1,-3,4,20*,-56,-1,-2,-5
CCCCNC(=O)CCn1c(=O)c2ccccc2n(Cc2ccc(Cl)cc2)c1=O,0,-3,5,18*,-47,-1,1,-2
O=C(c1ccco1)N1CCN(C(=O)c2ccc(-c3cccc(C(F)(F)F)c3)o2)CC1,-1,-1,9,35*,-92,-1,0,23*
Cc1nc(NC(=O)c2cc3ccccc3o2)ccc1Br,-14,-5,-5,22*,-52,1,4,0
CC(=O)c1cccc(NC(=O)COc2ccccc2)c1,0,8,4,15*,-36,-1,5,13
CC(C)CN(C(=O)C1=COCCO1)c1c(N)n(Cc2ccccc2)c(=O)[nH]c1=O,2,·,·,·,·,·,·,·
O=C(Cn1cc(CNC(=O)C2CCCCC2)nn1)Nc1cc(C(F)(F)F)ccc1Cl,-1,5,5,20*,0,-1,-4,-17
CC(C)(C)OC(=O)N1CCC(NC(=O)c2ncn(Cc3ccccc3)c2C(=O)NC2CCN(C(=O)OC(C)(C)C)CC2)CC1,-17,12,-11,15*,-25,2,5,10
CCCN1CCN(C(=O)c2ccc(CS(=O)c3ccc(Br)cc3)o2)CC1 (stereo unspecified),0,·,·,·,·,·,·,·
O=C(c1ccccc1)N1CCOC(O)(c2ccccc2)C1c1ccccc1 (stereo unspecified),1,-4,16,-4,14,-3,·,·
O=c1[nH]c(=O)n(C(c2ccccc2)(c2ccccc2)c2ccccc2)cc1N(CCO)CCO,6,-3,19,2,-6,-4,·,·
CCOC(=O)c1c(NC(=O)CSc2n[nH]c(N)n2)sc(CC)c1C,7,1,-19,17*,-24,3,9,2
CC(C)c1c(C(=O)N/N=C/c2ccc(OCc3ccc(F)cc3)cc2)nnn1-c1nonc1N,-5,-10,-21,15*,-8,4,7,-1
CCN(CC)c1ccc(S(=O)(=O)N2CCOCC2)cc1NC(=O)COC(=O)C1=COCCO1,-1,11,1,3,-7,0,·,·
CN(C)c1ccc(CN(C(=O)COc2ccccc2)C2CCS(=O)(=O)C2)cc1 (stereo unspecified),-1,4,3,16*,-39,-1,3,3
CC(C(=O)OCC(=O)N1CCN(c2ccccc2)CC1)N1C(=O)c2ccccc2C1=O (stereo unspecified),-2,-2,25,19*,-47,-6,3,1
O=C1OC(c2ccccc2)(N(Nc2ccccc2)c2ccccc2)c2ccccc21 (stereo unspecified),-11,·,·,·,·,·,·,·
O=C1OCCC1=COCCCCCCOC=C1CCOC1=O,-1,·,·,·,·,·,·,·
O=C(Nc1ccc2c(c1)OCO2)c1cc(-c2ccccc2Cl)on1,-6,2,-46,17*,-34,7,0,4
COc1cc(CNCCc2ccccc2)cc(Br)c1OCC(=O)Nc1ccccc1C,0,9,-54,18*,-45,10,11,10
COc1cccc(N(C(=O)c2snc(C(N)=O)c2N)C(C(=O)NCC2CCCO2)c2cccs2)c1 (stereo unspecified),1,15,-3,-3,8,0,·,·
CN(c1ccccc1)S(=O)(=O)c1cccc(C(=O)NCCc2c[nH]c3ccccc23)c1,2,-8,8,27*,-73,-2,57*,1
CCCCN1C[C@H](CSC)[C@@H](CC(=O)Nc2ccc(OC)cc2)C1=O,-1,·,·,·,·,·,·,·
COc1ccc(Cn2c(N)c(S(=O)(=O)c3cccs3)c3nc4ccccc4nc32)cc1,-2,0,-13,15*,-5,3,3,3
Cc1cc(C)c(OCC(=O)OCC(=O)NCc2ccco2)c(C)c1,-6,·,·,·,·,·,·,·
Cc1ccccc1NC(=O)C(=O)NCCc1c[nH]c2ccccc12,-5,3,-16,35*,-190,3,2,61*
CC(C)(c1ccccc1)c1ccc(OCCN2CCOCC2)cc1,1,-23,-4,14*,-54,1,128*,1
O=C(c1ccccc1F)N(Cc1ccccc1)C1CCS(=O)(=O)C1 (stereo unspecified),1,13,-7,-2,1,1,·,·
